{
  "source": "paper PMC3358452",
  "about": "(Chemical Research in Toxicology, 2012)",
  "key": {"[1]": {"assay": "pKa of", "format": "physicochemical", "conditions": "Calculated pKa, 25 °C, buffer 0.05 M, AH/A- = 1.0", "in_short": "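pH was measured in solutions of the sodium salt of the acid, measured gravimetrically and partially neutralized with HCl. Solutions held 5% by volume acetonitrile, with ionic strength balanced by KCl. […] Mean and SD of duplicates at 25 °C.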"}, "[2]": {"tested_on": "F344 rat liver"}, "[3]": {"assay": "Lower limit of KO by monitoring disappearance of the lactone multiplets", "format": "physicochemical", "conditions": "D2O, 1 M DClO4, lactone multiplets monitored to equilibrium"}, "[4]": {"format": "physicochemical", "in_short": "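Reverse-phase HPLC quantified lactone left after an acidic aqueous solution reached equilibrium at 25 °C. The solution initially held 0.05 M lactone, measured gravimetrically, in 5% by volume acetonitrile. Ionic strength was set with KCl and hydrogen ion concentration varied. Remaining lactone was interpolated from a standard curve; triplicate injections per determination.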"}, "[5]": {"assay": "Kinetics of decay", "format": "physicochemical", "conditions": "for half-life at 0.0013 M: buffered aqueous solution, pH 7, t1/2 for decay", "in_short": "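The first check was in D2O with 0.005 M DCl, 0.005 M lactone and 0.005 M acetonitrile as internal standard, at 25 °C. Loss of the C-6 1H-NMR resonances at 4.78 ppm was compared with UV decay at 225 nm. The extended UV runs used 220–235 nm, 5% acetonitrile/H2O, ionic strength 1 M (KCl), 25 °C and 0.0013 M lactone. Buffers were formic, acetic, cacodylic and ethylphosphonic.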"}, "[6]": {"conditions": "group 2: AFB1 followed by 1 (1.32 g over 12 weeks), mean ± SEM"}, "[7]": {"conditions": "group 3: 1 only (1.32 g over 12 weeks)"}, "[8]": {"conditions": "fit of log ko vs pH, 25 °C, ionic strength 1 M (KCl), 5% by volume acetonitrile"}},
  "note": "Read-outs that look alike come from different tables or passages of the source.",
  "data": [
    {"compound": "O=C(O)COCCO", "note": "[compound 2, 2-(2-hydroxyethoxy) acetic acid]", "values": [
      {"measurement": "pKa", "setting": "[1]; ionic strength 0.05 M", "value": 3.43},
      {"measurement": "pKa", "setting": "[1]; ionic strength 0.25 M (KCl)", "value": 3.36},
      {"measurement": "pKa", "setting": "[1]; ionic strength 0.35 M (KCl)", "value": 3.36},
      {"measurement": "pKa", "setting": "[1]; ionic strength 0.45 M (KCl)", "value": 3.36},
      {"measurement": "pKa", "setting": "[1]; ionic strength 0.55 M (KCl)", "value": 3.38}
    ]},
    {"compound": "aflatoxin B1 [AFB1, reference compound]", "values": [
      {"measurement": "Foci per cubic cm (morphometric)", "setting": "[2]; rat, in vivo", "value": "1230 ± 410"},
      {"measurement": "Mean Diameter of foci (morphometric)", "setting": "[2]; rat, in vivo", "value": "227 ± 35", "unit": "microns"},
      {"measurement": "Mean Foci Counted (observed)", "setting": "[2]; rat, in vivo", "value": "44 ± 8"},
      {"measurement": "Volume % of liver occupied by GST-P positive foci", "setting": "[2]; rat, in vivo", "value": "3.1 ± 1.0", "unit": "%"},
      {"measurement": "average size of observed GST-P positive foci", "setting": "[2]; rat, in vivo", "value": "> 200", "unit": "µm"}
    ]},
    {"compound": "O=C1COCCO1", "note": "[compound 1, 1,4-Dioxan-2-one]", "values": [
      {"measurement": "average size of observed GST-P positive foci", "setting": "[2]; group 2 (AFB1 + 1), data not shown", "value": "> 200", "unit": "µm"},
      {"measurement": "Foci per cubic cm (morphometric)", "setting": "[2]; [6]", "value": "1190 ± 230"},
      {"measurement": "Mean Diameter of foci (morphometric)", "setting": "[2]; [6]", "value": "210 ± 32", "unit": "microns"},
      {"measurement": "Volume % of liver occupied by GST-P positive foci", "setting": "[2]; [6]", "value": "2.1 ± 0.7", "unit": "%"},
      {"measurement": "diameter of the single focus observed", "setting": "[2]; group 3 (1 only)", "value": 65, "unit": "µm"},
      {"measurement": "Mean Diameter of foci (morphometric)", "setting": "[2]; [7]", "value": 65, "unit": "microns"},
      {"measurement": "Volume % of liver occupied by GST-P positive foci", "setting": "[2]; [7]", "value": 0.001, "unit": "%"},
      {"measurement": "Foci per cubic cm (morphometric)", "setting": "[2]; group 3: 1 only (1.32 g over 12 weeks), mean ± SEM", "value": "6.1 ± 6.1"},
      {"measurement": "Mean Foci Counted (observed)", "setting": "[2]; group 3: 1 only, gavage 3 days/week for 12 weeks (1.32 g total), mean ± SEM", "value": "0.1 ± 0.1"},
      {"measurement": "KO, lower limit value", "setting": "[3]", "value": "> 50"},
      {"measurement": "KOA, equilibrium constant between 1 and carboxylic acid anion 3 and the proton (KOA = Ka × KO)", "setting": "[4]; 25 °C, ionic strength 1M (KCl), 5% by volume acetonitrile", "value": "0.034 ± 0.002", "unit": "M"},
      {"measurement": "Ko, equilibrium constant for lactone 1 and its open-chain acid form", "setting": "[4]; 25 °C, [HCl] 0.05 M, total ionic strength 0.05 M, 5% by volume acetonitrile", "value": 71},
      {"measurement": "Ko, equilibrium constant for lactone 1 and its open-chain acid form", "setting": "[4]; 25 °C, [HCl] 0.10 M, total ionic strength 1.0 M (KCl), 5% by volume acetonitrile", "value": 70},
      {"measurement": "Ko, equilibrium constant for lactone 1 and its open-chain acid form", "setting": "[4]; 25 °C, [HCl] 0.20 M, total ionic strength 1.0 M (KCl), 5% by volume acetonitrile", "value": 70},
      {"measurement": "KO, equilibrium constant between 1 and hydrolysis product 2", "setting": "[4]; acidic aqueous media, 25 °C, ionic strength 1M (KCl), 5% by volume acetonitrile", "value": "70 ± 3.5"},
      {"measurement": "lactone as percent of the total species at equilibrium", "setting": "[4]; pH = 7", "value": "~ 3 ×10^−4%"},
      {"measurement": "first order rate constant of decay (NMR)", "setting": "[5]; 1H-NMR, D2O, 0.005 M DCl, 25 °C", "value": "0.017 ± 0.002", "unit": "min⁻¹"},
      {"measurement": "first order rate constant of decay (UV)", "setting": "[5]; UV spectrophotometry, D2O, 0.005 M DCl, 25 °C", "value": "0.016 ± 0.001", "unit": "min⁻¹"},
      {"measurement": "half-life at 0.0013 M", "setting": "[5]; pH 7", "value": 2.12, "unit": "h"},
      {"measurement": "half-life at 0.0013 M", "setting": "[5]; pH = 7.0, 25 °C", "value": "~2", "unit": "h"},
      {"measurement": "factor by which 1 is more reactive toward hydroxide ion than valerolactone", "setting": "[5]; comparison with literature rate constant", "value": "~ 1500"},
      {"measurement": "kH+, hydrogen ion catalyzed rate constant for solvolysis", "setting": "[5]; [8]", "value": "1.1 (± 0.1) M^−1 min^−1"},
      {"measurement": "kOH, hydroxide ion catalyzed rate constant", "setting": "[5]; [8]", "value": "4.1 (± 0.3) × 10^4 M^−1 min^−1"},
      {"measurement": "kw, water catalyzed (pH-independent) rate constant", "setting": "[5]; [8]", "value": "9.9 (± 0.5) × 10^−4 min^−1"}
    ]}
  ]
}
